# Data taken from article PMC11000255 (Journal of the American Chemical Society, 2024).
# How the values were obtained:
# prohibitin-2 (PHB2) = prohibitin-2 (PHB2) (Homo sapiens, UniProt Q99623); assay: TMT18plex lysine ligandability profiling, PHB2; format: binding; details: 100 μM, 8 h, breast cancer cells
# Summary of the method: (§1)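 Live MDA-MB-231 or MDA-MB-436 breast cancer cells were exposed to the test compound (100 µM, 8 h) or DMSO vehicle. Lysates (soluble and insoluble fractions) were chased with a desthiobiotin-tagged lysine-specific STP ester probe, trypsin-digested, streptavidin-enriched and quantified by TMTpro-18plex. Lysines had to be quantified in all biological triplicates and TMT channels. A lysine counted as liganded at ≥60% loss of probe enrichment relative to DMSO.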
# stathmin (STMN1) = stathmin (STMN1) (Homo sapiens, UniProt P16949); assay: TMT18plex lysine ligandability profiling, STMN1; format: binding; details: 100 μM, 8 h, breast cancer cells
# Sequence of stathmin (STMN1) (P16949 whole entry): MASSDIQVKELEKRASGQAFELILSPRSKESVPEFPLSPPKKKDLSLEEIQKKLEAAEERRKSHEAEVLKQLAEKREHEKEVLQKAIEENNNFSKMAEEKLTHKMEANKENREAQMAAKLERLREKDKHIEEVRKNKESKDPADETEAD
# Summary of the method: as §1
# [1] = molecular target: mitochondrial citrate synthase (CS) (Homo sapiens, UniProt O75390); assay: TMT18plex lysine ligandability profiling, CS; format: binding; details: MDA-MB-231 cells
# Sequence of mitochondrial citrate synthase (CS) (O75390 28-466): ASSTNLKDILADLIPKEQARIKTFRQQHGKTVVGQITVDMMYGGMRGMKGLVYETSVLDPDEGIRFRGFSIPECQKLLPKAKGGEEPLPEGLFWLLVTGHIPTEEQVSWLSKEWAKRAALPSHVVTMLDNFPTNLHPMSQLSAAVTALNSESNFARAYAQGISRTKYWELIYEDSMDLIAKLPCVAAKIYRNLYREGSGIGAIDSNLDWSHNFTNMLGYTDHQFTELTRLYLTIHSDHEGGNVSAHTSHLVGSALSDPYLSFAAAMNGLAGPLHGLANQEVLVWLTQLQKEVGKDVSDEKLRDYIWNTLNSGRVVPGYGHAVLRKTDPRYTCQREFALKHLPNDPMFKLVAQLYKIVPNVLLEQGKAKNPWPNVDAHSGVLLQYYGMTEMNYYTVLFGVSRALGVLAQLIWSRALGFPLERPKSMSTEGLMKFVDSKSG
# Summary of the method: as §1
# annexin A4 (ANXA4) = annexin A4 (ANXA4) (Homo sapiens, UniProt P09525); assay: TMT18plex lysine ligandability profiling, ANXA4; format: binding; details: liganded = ≥60% reduction in probe enrichment; single meroterpenoid
# Sequence of annexin A4 (ANXA4) (P09525 whole entry): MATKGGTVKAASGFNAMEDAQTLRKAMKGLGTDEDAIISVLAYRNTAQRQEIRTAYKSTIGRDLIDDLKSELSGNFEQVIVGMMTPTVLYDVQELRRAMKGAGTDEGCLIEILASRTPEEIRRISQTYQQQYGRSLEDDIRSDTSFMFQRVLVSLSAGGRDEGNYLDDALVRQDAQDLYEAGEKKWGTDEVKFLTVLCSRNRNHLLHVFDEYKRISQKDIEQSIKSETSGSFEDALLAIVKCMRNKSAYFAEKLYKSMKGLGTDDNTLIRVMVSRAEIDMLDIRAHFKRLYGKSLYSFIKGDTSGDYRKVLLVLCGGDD
# Summary of the method: as §1
# MDA-MB-231 cells [2] = assay: in-gel fluorescence profiling of clickable probes; format: cell-based, human; details: in MDA-MB-231 cells
# [3] = format: physicochemical; details: excess of butylamine; for fold increased half-life / diminished rate compared to salicylaldehyde: vs salicylaldehyde
# ionization constants = format: physicochemical
# IDH2 = IDH2 (Homo sapiens, UniProt P48735); assay: immunoblotting analysis of IDH2 homodimerization
# Sequence of IDH2 (P48735 40-452): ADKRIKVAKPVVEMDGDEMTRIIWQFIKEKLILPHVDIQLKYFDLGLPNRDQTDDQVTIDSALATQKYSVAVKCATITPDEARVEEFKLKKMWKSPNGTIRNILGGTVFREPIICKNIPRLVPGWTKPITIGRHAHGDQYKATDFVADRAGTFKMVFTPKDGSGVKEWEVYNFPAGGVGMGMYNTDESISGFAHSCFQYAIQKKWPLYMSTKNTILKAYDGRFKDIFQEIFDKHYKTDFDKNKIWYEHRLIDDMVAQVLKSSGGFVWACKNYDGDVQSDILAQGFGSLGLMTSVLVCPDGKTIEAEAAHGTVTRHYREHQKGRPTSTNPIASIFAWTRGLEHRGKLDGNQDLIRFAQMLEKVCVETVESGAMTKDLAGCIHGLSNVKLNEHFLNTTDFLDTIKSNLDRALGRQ
# Summary of the method: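 Flag-tagged WT- and R140Q-IDH2, with K299 and K413 mutants, were recombinantly expressed in HEK293T cells. Lysates were treated with the test compound, and IDH2 homodimer formation was read by immunoblot.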
# K373R-ABHD12 = K373R-ABHD12 (Homo sapiens, UniProt Q8N2K0, K373R); assay: LC/MS-based LPS hydrolysis assay, K373R-ABHD12 in HEK293T cell lysates; format: biochemical
# Sequence of K373R-ABHD12 (Q8N2K0 whole entry K373R): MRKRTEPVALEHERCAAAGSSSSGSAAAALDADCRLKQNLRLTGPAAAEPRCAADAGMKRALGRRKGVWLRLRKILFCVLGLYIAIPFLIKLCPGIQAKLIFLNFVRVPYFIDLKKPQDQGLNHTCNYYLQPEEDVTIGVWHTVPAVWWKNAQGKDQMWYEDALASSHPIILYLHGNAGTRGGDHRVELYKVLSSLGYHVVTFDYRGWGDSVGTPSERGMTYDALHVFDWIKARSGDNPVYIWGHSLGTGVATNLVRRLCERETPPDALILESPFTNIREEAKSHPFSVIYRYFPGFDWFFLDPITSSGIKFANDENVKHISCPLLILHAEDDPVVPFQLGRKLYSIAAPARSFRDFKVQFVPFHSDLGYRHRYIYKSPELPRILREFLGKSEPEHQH
# Summary of the method: (§2)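 Recombinant ABHD12 (WT, S246A and K373 mutants) was expressed in HEK293T cells and used as cell lysate. Lysate was preincubated with the test compound (single-point 100 µM, or a dose series; 1 h, 37 °C), then given 17:1 LPS substrate (100 µM, 20 min, 37 °C).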
# transthyretin (TTR) = transthyretin (TTR) (Homo sapiens, UniProt P02766); assay: TMT18plex lysine ligandability profiling, TTR; format: binding; details: liganded = ≥60% reduction in probe enrichment; single meroterpenoid
# Summary of the method: as §1
# WT-ABHD12 = molecular target: T1, WT-ABHD12 (Homo sapiens, UniProt Q8N2K0); assay: LC/MS-based LPS hydrolysis assay, WT-ABHD12 in HEK293T cell lysates; format: biochemical
# T1 sequence (Q8N2K0 1-398): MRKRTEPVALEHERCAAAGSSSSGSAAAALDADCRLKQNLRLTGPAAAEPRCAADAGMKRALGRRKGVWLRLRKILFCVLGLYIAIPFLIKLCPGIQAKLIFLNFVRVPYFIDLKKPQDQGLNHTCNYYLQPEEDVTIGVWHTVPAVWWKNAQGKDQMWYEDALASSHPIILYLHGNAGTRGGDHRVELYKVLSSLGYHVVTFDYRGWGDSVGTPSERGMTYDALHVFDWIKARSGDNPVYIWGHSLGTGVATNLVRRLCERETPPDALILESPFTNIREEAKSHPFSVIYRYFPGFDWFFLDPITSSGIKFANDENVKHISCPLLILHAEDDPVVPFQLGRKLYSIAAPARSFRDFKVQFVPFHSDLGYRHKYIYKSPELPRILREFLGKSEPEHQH
# Summary of the method: as §2
# WT-IDH2 = WT-IDH2 (Homo sapiens, UniProt P48735); assay: oxidative IDH2 activity; format: biochemical
# Sequence of WT-IDH2 (P48735 40-452): as the sequence (P48735 40-452) above
# Summary of the method: (§3)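 HEK293T lysates expressed recombinant IDH2: WT, K299 mutants, K413R, or double K299R/K413R. Lysate was preincubated with the test compound (single-point 100 µM, or a dose series; 1 h, 37 °C). α-KG production from D-(+)-threo-isocitrate (1.3 mM, 1 h, 25 °C) was measured.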
# ABHD12 [4] = molecular target: T2, ABHD12 (Homo sapiens, UniProt Q8N2K0); assay: TMT18plex lysine ligandability profiling, ABHD12; format: binding; details: both MDA-MB-231 and MDA-MB-436 cell lines
# T2 sequence (Q8N2K0 1-398): T1 sequence (Q8N2K0 1-398)
# Summary of the method: as §1
# MDA-MB-231 cells [5] = assay: untargeted lipidomics profiling of treated cells; format: cell-based, human; details: 100 μM, 8 h
# K299R/K413R-IDH2 = K299R/K413R-IDH2 (Homo sapiens, UniProt P48735, K299R/K413R); assay: oxidative IDH2 activity, K299R/K413R-IDH2 in HEK293T cell lysates; format: biochemical
# Sequence of K299R/K413R-IDH2 (P48735 40-452 K299R/K413R): as the sequence (P48735 40-452) above, with K260R, K374R counted along it
# K413R-IDH2 = K413R-IDH2 (Homo sapiens, UniProt P48735, K413R); assay: oxidative IDH2 activity, K413R-IDH2 in HEK293T cell lysates; format: biochemical
# Sequence of K413R-IDH2 (P48735 40-452 K413R): as the sequence (P48735 40-452) above, with K374R counted along it
# Summary of the method: as §3
# ABHD12 [6] = molecular target: T2, ABHD12; assay: immunoblot analysis of high-molecular-weight ABHD12 aggregates; details: recombinant ABHD12, immunoblot
# Summary of the method: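 Flag-tagged WT and K373R ABHD12 expressed recombinantly in HEK293T cells; lysates treated with increasing test compound, then labeled with TAMRA-FP. Read-out by in-gel fluorescence plus Western blot, tracking monomeric and high-molecular-weight ABHD12 bands.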
# K299R-IDH2 = K299R-IDH2 (Homo sapiens, UniProt P48735, K299R); assay: oxidative IDH2 activity, K299R-IDH2 in HEK293T cell lysates; format: biochemical
# Sequence of K299R-IDH2 (P48735 40-452 K299R): as the sequence (P48735 40-452) above, with K260R counted along it
# Summary of the method: as §3
# WT-PFKM = WT-PFKM (Homo sapiens, UniProt P08237); assay: F6P phosphorylation assay, WT-PFKM in HEK293T cell lysates; format: biochemical
# Sequence of WT-PFKM (P08237 whole entry): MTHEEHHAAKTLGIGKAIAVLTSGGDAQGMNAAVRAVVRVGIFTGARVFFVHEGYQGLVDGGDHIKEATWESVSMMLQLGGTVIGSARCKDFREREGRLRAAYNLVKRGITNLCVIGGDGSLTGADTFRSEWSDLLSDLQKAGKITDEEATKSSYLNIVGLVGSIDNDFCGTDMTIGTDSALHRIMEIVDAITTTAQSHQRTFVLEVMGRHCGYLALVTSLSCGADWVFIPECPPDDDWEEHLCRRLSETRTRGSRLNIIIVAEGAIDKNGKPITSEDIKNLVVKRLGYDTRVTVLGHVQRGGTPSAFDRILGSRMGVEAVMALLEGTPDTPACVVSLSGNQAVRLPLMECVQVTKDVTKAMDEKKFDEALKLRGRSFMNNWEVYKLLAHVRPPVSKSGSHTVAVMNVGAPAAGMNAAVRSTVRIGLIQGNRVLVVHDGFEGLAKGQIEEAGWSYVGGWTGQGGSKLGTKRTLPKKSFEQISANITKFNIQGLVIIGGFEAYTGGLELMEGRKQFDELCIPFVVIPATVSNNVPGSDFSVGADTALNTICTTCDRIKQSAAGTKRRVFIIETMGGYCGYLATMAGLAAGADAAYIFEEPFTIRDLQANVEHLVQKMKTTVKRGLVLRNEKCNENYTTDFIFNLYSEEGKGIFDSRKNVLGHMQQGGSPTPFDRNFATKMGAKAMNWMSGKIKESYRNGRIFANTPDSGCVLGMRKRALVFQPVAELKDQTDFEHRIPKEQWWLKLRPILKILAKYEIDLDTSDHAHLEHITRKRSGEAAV
# Summary of the method: (§4)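 Epitope-tagged WT-PFKM or K678R-PFKM was recombinantly expressed in HEK293T cells and used as lysate. Lysate was preincubated with the test compound (single-point 100 µM, or a dose series; 2 h, 37 °C).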
# K678R-PFKM = K678R-PFKM (Homo sapiens, UniProt P08237, K678R); assay: F6P phosphorylation assay, K678R-PFKM in HEK293T cell lysates; format: biochemical
# Sequence of K678R-PFKM (P08237 whole entry K678R): as the sequence (P08237 whole entry) above, with K678R counted along it
# Summary of the method: as §4
# R140Q-IDH2 = R140Q-IDH2 (Homo sapiens, UniProt P48735, R140Q); assay: reductive activity; format: biochemical
# Sequence of R140Q-IDH2 (P48735 40-452 R140Q): as the sequence (P48735 40-452) above, with R101Q counted along it
# Summary of the method: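 Lysates of HEK293T cells expressed recombinant R140Q-IDH2, alone or with K299R or K299R/K413R added. Lysate was preincubated with the test compound (single-point 100 µM, or a dose series; 2 h, 20 °C). 2-HG production from α-KG substrate (0.6 mM, 1 h, 25 °C) was measured.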
# [7] = phenolic core of ubiquinol; cited from earlier work
# OCIAD2 = OCIAD2 (Homo sapiens, UniProt Q56VL3); assay: TMT18plex lysine ligandability profiling, OCIAD2; format: binding; details: 100 μM, 8 h
# Sequence of OCIAD2 (Q56VL3 whole entry): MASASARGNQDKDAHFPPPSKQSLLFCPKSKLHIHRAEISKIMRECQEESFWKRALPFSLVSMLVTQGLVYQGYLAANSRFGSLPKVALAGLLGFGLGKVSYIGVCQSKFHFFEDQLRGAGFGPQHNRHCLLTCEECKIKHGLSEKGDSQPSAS
# Summary of the method: as §1
# Sequence of prohibitin-2 (PHB2) (Q99623 whole entry): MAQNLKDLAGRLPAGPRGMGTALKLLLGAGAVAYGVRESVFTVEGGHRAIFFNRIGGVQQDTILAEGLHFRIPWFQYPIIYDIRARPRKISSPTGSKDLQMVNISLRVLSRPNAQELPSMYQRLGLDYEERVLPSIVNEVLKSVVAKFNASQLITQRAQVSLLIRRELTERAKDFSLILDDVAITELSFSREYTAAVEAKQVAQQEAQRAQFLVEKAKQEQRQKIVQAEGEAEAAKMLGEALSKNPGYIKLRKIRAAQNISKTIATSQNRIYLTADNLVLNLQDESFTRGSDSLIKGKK
compound,measurement,setting,value
CC(C)CC(=O)c1c(O)c(C=O)c2c(c1O)C[C@H]1C[C@H]3C[C@H](C3(C)C)[C@@]1(C)O2 [(−)-euglobal-G2],ligandability of K24 in PHB2,prohibitin-2 (PHB2),61%
same,ligandability of K128 in STMN1,stathmin (STMN1),11%
CC(C)CC(=O)c1c(O)c(C=O)c2c(c1O)CC[C@@]1(CC[C@H]3C[C@@H]1C3(C)C)O2 [(−)-euglobal-G3],engagement of K76 in CS,[1],exclusively targeted
CC(C)CC(=O)c1c(O)c(C=O)c(O)c2c1O[C@@]1(CC2)CC[C@H]2C[C@@H]1C2(C)C [(−)-euglobal-G4],engagement of K246 in ANXA4,annexin A4 (ANXA4),exclusively targeted
same,competitive blockade of azide probe (−)-11 labeling,MDA-MB-231 cells [2],blockade of probe (−)-11 labeling for a subset of protein targets in a dose-dependent manner
O=Cc1ccccc1 [benzaldehyde],fold increased half-life / diminished rate compared to salicylaldehyde,[3],10 fold
Cc1c(O)c(C=O)c(O)c(C(=O)CC(C)C)c1O [grandinol],fold diminished rate compared to jensenone,[3]; vs jensenone,30 fold
same,pKa,ionization constants,10.9
CC(C)CC(=O)c1c(O)c(C=O)c(O)c(C=O)c1O [jensenone],IDH2 homodimerization,IDH2,unexpected induction of IDH2 homodimerization
same,IC50,K373R-ABHD12,45.7 µM
same,engagement of K35 in TTR,transthyretin (TTR),selectively engaged
same,pKa,ionization constants,10.5
same,IC50,WT-ABHD12,32.6 µM
same,residual ABHD12 LPS hydrolysis activity,"WT-ABHD12; 100 μM, 1 h, 37 °C, 17:1 LPS substrate",23%
same,IC50,WT-IDH2,20.9 µM
same,effect on IDH2 oxidative activity,"WT-IDH2; 100 μM, 1 h, 37 °C",complete functional inhibition
same,ligandability of K373 in ABHD12,ABHD12 [4],76%
same,levels of monoacylglycerophosphoserine LPS(18:0),MDA-MB-231 cells [5],significantly elevated levels
same,levels of stearic acid FA(18:0),MDA-MB-231 cells [5],concurrent reduction
same,IC50,K299R/K413R-IDH2,> 100 µM
same,oxidative activity following treatment,"K299R/K413R-IDH2; double mutant K299R/K413R-IDH2, 100 μM, 1 h, 20 °C",essentially preserved its oxidative activity
same,IC50,K413R-IDH2,21.4 µM
same,formation of high-molecular-weight ABHD12 aggregates,ABHD12 [6],marked reduction in the monomeric form of ABHD12 and a concomitant increase in high-molecular-weight ABHD12 aggregates
same,IC50,K299R-IDH2,29.8 µM
same,IC50,WT-PFKM,10.8 µM
same,inhibitory effect on catalytic activity of PFKM,"WT-PFKM; 100 μM, 2 h, 37 °C, among the meroterpenoids assessed",most pronounced inhibitory effects
same,IC50,K678R-PFKM,> 100 µM
same,IC50,R140Q-IDH2,26.2 µM
same,effect on reductive activity (2-HG production),"R140Q-IDH2; 100 μM, 2 h, 20 °C",fully abolished the reductive activity
O=Cc1c(O)cc(O)cc1O [phloroglucinaldehyde],fold increased half-life / diminished rate compared to salicylaldehyde,[3],80 fold
COc1c(O)c(C)c(C/C=C(\C)CC/C=C(\C)CC/C=C(\C)CC/C=C(\C)CC/C=C(\C)CC/C=C(\C)CC/C=C(\C)CC/C=C(\C)CC/C=C(\C)CCC=C(C)C)c(O)c1OC [ubiquinol],calculated pKa1,[7],5.31
same,calculated pKa2,[7],10.86
(+)-euglobal-G2,ligandability of K99 in OCIAD2,OCIAD2; MDA-MB-231 cells,92%
same,ligandability of K99 in OCIAD2,OCIAD2; MDA-MB-436 cells,49%
same,ligandability of K24 in PHB2,prohibitin-2 (PHB2),26%
same,ligandability of K128 in STMN1,stathmin (STMN1),67%
